In ChEMBL document CHEMBL4732237, “Discovery of 4-alkoxy-2-aryl-6,7-dimethoxyquinolines as a new class of topoisomerase I inhibitors endowed with potent in vitro anticancer activity” (2021):

What was measured:
Type in all cases: functional
Settings in all cases: read-out: GI
K562 = test: Growth inhibition of human K562 cells at 10 uM incubated for 48 hrs by sulforhodamine B assay relative to control
Method in brief: (§1)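 NCI-60 single-dose screen. Cells were grown in RPMI 1640 with 5% FBS and 2 mM L-glutamine and plated 24 h before drug addition. Compound was added at one concentration in DMSO-derived medium and incubated for 48 h at 37 °C in 5% CO2. Read-out was SRB protein stain at 515 nm. Result is percent growth versus the no-drug control and the time-zero cell count; values below 0 indicate lethality.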

RXF 393 = test: Growth inhibition of human RXF 393 cells at 10 uM incubated for 48 hrs by sulforhodamine B assay relative to control
Method in brief: (§2)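 NCI one-dose screen. Cells grown in RPMI 1640 with 5% FBS and 2 mM L-glutamine, plated and incubated 24 h at 37 °C, 5% CO2. DMSO-dissolved drug added, then 48 h further incubation. Adherent cells fixed with cold TCA, suspension cells fixed after settling. Stained with 0.4% SRB, absorbance read at 515 nm. Reported as percent growth relative to no-drug control and time-zero cell number.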

OVCAR-5 = test: Growth inhibition of human OVCAR-5 cells at 10 uM incubated for 48 hrs by sulforhodamine B assay relative to control; method in brief: as §2
OVCAR-8 = test: Growth inhibition of human OVCAR-8 cells at 10 uM incubated for 48 hrs by sulforhodamine B assay relative to control; method in brief: as §2
SF-295 = test: Growth inhibition of human SF-295 cells at 10 uM incubated for 48 hrs by sulforhodamine B assay relative to control; method in brief: as §2
TK-10 = test: Growth inhibition of human TK-10 cells at 10 uM incubated for 48 hrs by sulforhodamine B assay relative to control
Method in brief: (§3)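 NCI one-dose screen across a 59-line panel. Cells were grown in RPMI 1640 with 5% FBS and 2 mM L-glutamine, plated and pre-incubated 24 h, then exposed to drug for 48 h at 37 °C, 5% CO2. Adherent cells were fixed with cold TCA (10% final), stained with 0.4% SRB in 1% acetic acid and read at 515 nm. Result is percent growth relative to no-drug control and time-zero cell count.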

LOX IMVI = test: Growth inhibition of human LOX IMVI cells at 10 uM incubated for 48 hrs by sulforhodamine B assay relative to control; method in brief: as §1
SNB-75 = test: Growth inhibition of human SNB-75 cells at 10 uM incubated for 48 hrs by sulforhodamine B assay relative to control; method in brief: as §2
OVCAR-3 = test: Growth inhibition of human OVCAR-3 cells at 10 uM incubated for 48 hrs by sulforhodamine B assay relative to control; method in brief: as §2
UO-31 = test: Growth inhibition of human UO-31 cells at 10 uM incubated for 48 hrs by sulforhodamine B assay relative to control; method in brief: as §3
SK-OV-3 = test: Growth inhibition of human SK-OV-3 cells at 10 uM incubated for 48 hrs by sulforhodamine B assay relative to control; method in brief: as §2
SR = test: Growth inhibition of human SR cells at 10 uM incubated for 48 hrs by sulforhodamine B assay relative to control; method in brief: as §2
UACC-62 = test: Growth inhibition of human UACC-62 cells at 10 uM incubated for 48 hrs by sulforhodamine B assay relative to control; method in brief: as §3
M14 = test: Growth inhibition of human M14 cells at 10 uM incubated for 48 hrs by sulforhodamine B assay relative to control; method in brief: as §1

Row | Structure (SMILES) | inhibition of growth at 10 µM (K562) [%] | inhibition of growth at 10 µM (RXF 393) [%] | inhibition of growth at 10 µM (OVCAR-5) [%] | inhibition of growth at 10 µM (OVCAR-8) [%] | inhibition of growth at 10 µM (SF-295) [%] | inhibition of growth at 10 µM (TK-10) [%] | inhibition of growth at 10 µM (LOX IMVI) [%] | inhibition of growth at 10 µM (SNB-75) [%] | inhibition of growth at 10 µM (OVCAR-3) [%] | inhibition of growth at 10 µM (UO-31) [%] | inhibition of growth at 10 µM (SK-OV-3) [%] | inhibition of growth at 10 µM (SR) [%] | inhibition of growth at 10 µM (UACC-62) [%] | inhibition of growth at 10 µM (M14) [%]
1 | COc1cc2nc(-c3ccc(Cl)cc3)cc(OCCN3CCCC3)c2cc1OC | 3 | 3 | 3 | 3 | 3 | 3 | 3 | 3 | 3 | 3 | 3 | 3 | 3 | 3
2 | COc1cc2nc(-c3ccc(Cl)cc3)cc(OCCN3CCOCC3)c2cc1OC | 3 | 3 | 3 | 3 | 3 | 3 | 3 | 3 | 3 | 3 | 3 | 3 | 3 | 3
3 | COc1cc2nc(-c3ccc(C(F)(F)F)cc3)cc(OCCN3CCOCC3)c2cc1OC | 13 | 13 | 13 | 13 | 13 | 13 | 13 | 13 | 13 | 13 | 13 | 13 | 13 | 13
4 | COc1cc2nc(-c3ccc(C(F)(F)F)cc3)cc(OCCN3CCCC3)c2cc1OC | 13 | 13 | 13 | 13 | 13 | 13 | 13 | 13 | 13 | 13 | 13 | 13 | 13 | 13
5 | COc1cc2nc(-c3ccc(Cl)cc3)cc(OCCN3CCC(O)CC3)c2cc1OC | 3 | 3 | 3 | 3 | 3 | 3 | 3 | 3 | 3 | 3 | 3 | 3 | 3 | 3
6 | COc1cc2nc(-c3ccsc3)cc(OCCCN3CCC(O)CC3)c2cc1OC | 32 | 32 | 32 | 32 | 32 | 32 | 32 | 32 | 32 | 32 | 32 | 32 | 32 | 32
7 | COc1cc2nc(-c3ccc(Cl)cc3)cc(OCCN3CCCCC3)c2cc1OC | 3 | 3 | 3 | 3 | 3 | 3 | 3 | 3 | 3 | 3 | 3 | 3 | 3 | 3
8 | COc1cc2nc(-c3cccs3)cc(OCCCN3CCC(O)CC3)c2cc1OC | 20 | 20 | 20 | 20 | 20 | 20 | 20 | 20 | 20 | 20 | 20 | 20 | 20 | 20
9 | COc1cc2nc(-c3ccco3)cc(OCCCN3CCC(O)CC3)c2cc1OC | 46 | 46 | 46 | 46 | 46 | 46 | 46 | 46 | 46 | 46 | 46 | 46 | 46 | 46
10 | COc1cc2nc(-c3ccc(C(F)(F)F)cc3)cc(OCCN3CCCCC3)c2cc1OC | 13 | 13 | 13 | 13 | 13 | 13 | 13 | 13 | 13 | 13 | 13 | 13 | 13 | 13
11 | COc1cc2nc(-c3ccc(C(F)(F)F)cc3)cc(OCCN3CCC(O)CC3)c2cc1OC | 13 | 13 | 13 | 13 | 13 | 13 | 13 | 13 | 13 | 13 | 13 | 13 | 13 | 13
